Activity and viability data for one compound are collected here from ChEMBL document CHEMBL1629488, “Synthesis and biological evaluation of 2-(3',4',5'-trimethoxybenzoyl)-3-aryl/arylaminobenzo[b]thiophene derivatives as a novel class of antiproliferative agents” (Eur J Med Chem, 2010).

The test system of assay [1] is HeLa. Kind of assay: Induction of apoptosis in human HeLa cells assessed as loss of mitochondrial membrane potential after 24 to 48 hrs using Rho123 staining by flow cytometry. Format: functional, cell-based. The method, boiled down:
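After 24 or 48 h exposure, HeLa cells were pelleted, resuspended in HBSS with 0.1 μM rhodamine 123, held 20 min at 37 °C, spun and resuspended in HBSS; fluorescence read by flow cytometry. Mean ± S.E.M. of 3 independent experiments.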

In assay [2] the test system is HeLa. Kind of assay: Induction of apoptosis in human HeLa cells assessed as caspase-3-mediated cleavage of PARP after 24 to 48 hrs. Format: functional, cell-based. The method, boiled down: (§1)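 Treated cells washed twice in ice-cold PBS, lysed 30 min on ice, lysate cleared at 15000×g, 4 °C, 10 min; protein by BCA. 20 μg per lane on SDS-PAGE (7.5–15%), PVDF transfer, overnight block at 4 °C; primary antibodies 2 h at room temperature, peroxidase secondaries 60 min, ECL detection; β-actin loading control.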

Assay [3] has as its system HeLa. The experiment in a line: Induction of apoptosis in human HeLa cells assessed as caspase-3-mediated cleavage of PARP at 0.625 to 2.5 uM. To be noted: TDE = time-dependent effect. It is filed as functional, cell-based. Put shortly:
as §1

Assay [4] concerns HeLa. Kind of assay: Induction of apoptosis in human HeLa cells assessed as viable cells at 1.25 uM after 24 hrs using FITC-conjugated annexin V and propidium iodide staining by flow cytometry assay (RVb = 94.7 %). It is filed as functional. Particulars: read-out: Activity.
Assay [5] concerns HeLa. The experiment in a line: Induction of apoptosis in human HeLa cells assessed as early apoptotic cells at 5 uM after 24 hrs using FITC-conjugated annexin V and propidium iodide staining by flow cytometry assay (RVb = 1.5 %). Format: functional. In general terms: In flow cytometry, cells or beads pass a laser one at a time.
In assay [6] the test system is HeLa. The experiment in a line: Induction of apoptosis in human HeLa cells assessed as late apoptotic cells at 1.25 uM after 24 hrs using FITC-conjugated annexin V and propidium iodide staining by flow cytometry assay (RVb = 1.9 %). It is filed as functional.
Assay [7] has as its system HeLa. The experiment in a line: Induction of apoptosis in human HeLa cells assessed as necrotic cells at 5 uM after 24 hrs using FITC-conjugated annexin V and propidium iodide staining by flow cytometry assay (RVb = 1.9 %). It is filed as functional.
Assay [8] concerns Jurkat. Kind of assay: Cell cycle arrest in human Jurkat cells assessed as accumulation at S phase at 1.25 uM after 24 hrs using propidium iodide staining by flow cytometry relative to control. Format: functional. The method, boiled down: (§2)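 Exponentially growing cells (5 × 10^5) exposed to graded compound levels, 0.312 to 5 μM, for 24 or 48 h; collected, fixed in ice-cold 70% ethanol, treated with lysis buffer containing RNase A and 0.1% Triton X-100, stained with propidium iodide; DNA content read by flow cytometry. Mean ± SEM of two independent experiments.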

The subject of assay [9] is HeLa. The experiment in a line: Cell cycle arrest in human HeLa cells assessed as reduction of cells at G1 phase at 1.25 uM after 24 hrs using propidium iodide staining by flow cytometry. It is filed as functional, cell-based. Put shortly: as §2
The test system of assay [10] is HeLa. The experiment in a line: Cell cycle arrest in human HeLa cells assessed as hypodiploid peak at sub-G1 phase at 0.312 to 5 uM uM after 48 hrs using propidium iodide staining by flow cytometry. It is filed as functional, cell-based. Put shortly: as §2
Assay [11] relates to Jurkat. Kind of assay: Cell cycle arrest in human Jurkat cells assessed as hypodiploid peak at sub-G1 phase at 0.312 to 5 uM uM after 48 hrs using propidium iodide staining by flow cytometry. Format: functional, cell-based. The method, boiled down:
as §2

The test system of assay [12] is HeLa. The experiment in a line: Upregulation of p53 protein expression in human HeLa cells at up to 2.5 uM after 24 to 48 hrs by Western blot analysis. It is filed as functional, cell-based. Put shortly: as §1
The subject of assay [13] is HeLa. The experiment in a line: Induction of apoptosis in human HeLa cells assessed as caspase-3-mediated cleavage of PARP after 24 hrs by Western blot analysis. Format: functional, cell-based. Put shortly: as §1
A general note: Immunoblotting shows a protein as a band on a membrane.

The source made the active and inactive calls. The rule behind the calls is not given here.

Turning to `CCOc1ccc(Nc2c(C(=O)c3cc(OC)c(OC)c(OC)c3)sc3ccccc23)cc1`, the Activity entry in the assay on HeLa [1] is “Dose-dependent effect”; in the assay with HeLa [2] it was “Dose-dependent effect”; in the assay with HeLa [3] it was “tde”; with HeLa [5], 7.2%; in the assay on HeLa [6], 16%; in the assay with HeLa [7], 17.4%. The Activity in the assay with Jurkat [8] turned out to be 18%. For the same compound, the viability at 1.25 µM with HeLa [4] turned out to be 63.7%. Moreover, the outcome in the assay on HeLa [9], with HeLa [10], in the assay on Jurkat [11] and with HeLa [13] was Active. The outcome in the assay with HeLa [12] was inactive.
